96 compounds from ChEMBL document CHEMBL4513216, “Probing the Open Global Health Chemical Diversity Library for Multistage-Active Starting Points for Next-Generation Antimalarials” (ACS Infect Dis, 2020) can be followed below.

Molecules are shown by their SMILES.

The data set can be described thus: Toxicity liver stage against HepG2, at 10uM. As to conditions: human, HepG2-A16-CD81EGFP cells; read-out: INHIBITION
The arrangement: test concentration 10 uM, cell line HepG2-A16-CD81EGFP. It counts as cell-based. Put shortly:
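Uninfected HepG2-A16-CD81EGFP cells, 3 × 10^3 per well, 1536-well, plated on prespotted compound at 10 μM final, parasite-free screening media added to match infected plates; puromycin 10 μM positive, DMSO 0.5% negative; run in parallel with 48 h PbLuc assay at 37 °C, 5% CO2; viability by CellTiter-Glo luminescence, normalized to controls.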
Consider `COC(=O)c1ccccc1NC(=O)c1c(C)cn(C)c1CC(=O)O`, for which the cytotoxicity at 10 µM is -6.14%.
For `CCc1c(C)sc2nc3n(CC(N)=O)nc(SC)n3c(=O)c12` the value was -0.817%; for `Cc1cc(C)n(-c2ccnc(N3CCC(C(=O)N4CCCC4)CC3)n2)n1`, -9.87%; for `Cc1cc2nc(SCC(=O)N3CCCC3)n(C)c(=O)c2[nH]1`, 11.1%.
For `CCOc1cc2c(cc1CCC(=O)O)CCC2` the value was -4.63%; for `COc1cccc(C2CC(=O)Nc3nc(N4CCCCC4)sc32)c1OC` (stereo unspecified), 10.4%; for `O=C(NCCN1CCCCC1)c1nc(-c2cccc3[nH]ccc23)no1`, 0.142%.
For `CCc1cc(=O)[nH]c2nnc(SCC(=O)OC)n12` the value was -16.6%; for `CCC1=N[C@@]2(CC[C@@H]3CN(C(=O)NC(C)C)C[C@@H]32)C(=O)N1C`, -18%; for `CCOc1ccc(N2CCCN=C2NC(=O)c2ccc(Cl)cc2)cc1`, 8.1%.
For the compound `O=C(O)Cn1ccc2c(Cl)cccc21`, the cytotoxicity at 10 µM came out at 0.308%.
For `Oc1cc(C2CCCCN2Cc2cccs2)nc(-c2ccncc2)n1` (stereo unspecified) the value was 7.78%; for `COc1ccc(-c2cc3nc(CCNC(=O)CN(C)C)nn3cn2)cc1`, 1.98%.
Take `Cc1cc(C)nc(Nc2cc(C)nc(C3CCN(C(=O)CO)C3)n2)n1` (stereo unspecified): the cytotoxicity at 10 µM is 5.34%.
For `COc1ccccc1-c1ccc(C2CCCN(C(C)=O)C2)nc1` (stereo unspecified) the value was -4.96%; for `CNC(=O)C1CN(c2ncccn2)CCN1Cc1ccccc1` (stereo unspecified), 14.3%; for `Cc1nc(C(=O)N2CCC(c3cc(CCO)n(C)n3)C2)co1` (stereo unspecified), -5.42%.
To `CC(C)c1nc(O)c2nnn(C[C@@H]3CCCN(Cc4cccs4)C3)c2n1` belongs 1.76%; to `c1c[nH]c2nc(C3CCNC3)nc-2c1` (stereo unspecified), 10.3%; to `CC(C)N(C)CC(=O)NCc1ccccc1N1CCN(C)CC1`, -7.85%.
To `Cc1nnc(NCCc2coc(-c3ccc(F)cc3)n2)c(C#N)c1C` belongs -16.3%; to `Cc1ncc(S(=O)(=O)Nc2ccnn2C(C)C)[nH]1`, 9.68%.
In the case of `Cc1noc(C)c1C(=O)N1CCC(n2cccn2)CC1`, the cytotoxicity at 10 µM came to 3.82%.
To `Cc1cnn(CCNCc2c(C)nn(C)c2Cl)c1` belongs -15.3%; to `N#Cc1c(F)cccc1Nc1cnn(CC(=O)N2CCOCC2)c1`, 2.2%.
To `NC(=O)CNC1(c2ccc(Br)cc2)CCOCC1` belongs -0.717%; to `COc1cccc(C(O)CNC(=O)CC2CCCCC2)c1` (stereo unspecified), -2.11%; to `CC(=O)N1CCN(CC(=O)N2CCN(c3cccc(C)c3)CC2)CC1`, -3.83%.
To `CN(Cc1noc(C2CC2)n1)C1CCN(Cc2nc(C3CC3)no2)C1` (stereo unspecified) belongs -1.57%; to `CC(C)(C(=O)NCC(=O)NC1CC1)c1ccccc1F`, -4.9%.
Turning to `CCCc1noc(CN(C)Cc2ccc3c(c2)OCO3)n1`, the cytotoxicity at 10 µM was -11.1%.
To `CC(C)Nc1cccc(CNC(=O)N2CCC(N3CC=CC3)C2)c1` (stereo unspecified) belongs 2.01%.
Turning to `CC(=O)Nc1cc2c(cc1C)OCO2`, the cytotoxicity at 10 µM stood at 10.5%.
For `CC(C)(C)OC(=O)N1CCN(S(C)(=O)=O)C2(CCCCC2)C1` the value was 10.3%; for `CC(C)NC(=O)[C@@H]1C[C@H]2OCC[C@H]2N(Cc2ccc3ccccc3n2)C1`, -66.8%; for `Cc1ccsc1C(=O)N1CCc2ncnc(NC(C)C)c2CC1`, -79.3%.
On to `O=C(NCC1CC1)C1CN(C(=O)Nc2ccccc2)CC12CCOCC2` (stereo unspecified), for which the cytotoxicity at 10 µM was -82.6%.
To `CS(=O)(=O)N1CC[C@@H]2[C@@H](CCC(=O)N2CCC2=CCCCC2)C1` belongs -5.64%.
Take `Cc1cccc(CN2CCN(C(=O)c3cnc(C)[nH]c3=O)CC2)c1`: the cytotoxicity at 10 µM is -3.32%.
For `CCN1CCC(N2C[C@H]3OC(=O)N(CCc4cccc(Cl)c4)[C@H]3C2)CC1` the value was -5.4%; for `Cc1ccc(C)c2c(=O)cc(CN3CC[C@@H](N)[C@H](O)C3)[nH]c12`, 8.24%.
To `CSCCN1CCN(c2nc(N)ncc2C)CC1` belongs 1.54%.
To `COCCN(C)C[C@@H]1CN(C(=O)c2ccc(SC)cc2)C[C@@H]1CO` belongs 4.44%; to `c1cncc(-c2noc(CCNc3ncnc4c3CCNCC4)n2)c1`, 3.38%; to `Cc1cc(C)cc(-c2cc(C3CCOC3)c(C#N)c(N)n2)c1` (stereo unspecified), 1.44%.
As for `CCCN1CCC(NN2CCN(C)CC2)CC1`, the cytotoxicity at 10 µM is -2.38%.
For the compound `CC(C)CCN1CC2(CCCN(C(=O)CNC(=O)N(C)C)C2)CCC1=O` (stereo unspecified), the cytotoxicity at 10 µM is 9.94%.
To `Cc1nc2c(N(CCC(N)=O)CCc3ccccc3)ncnc2o1` belongs 4.6%; to `CN(Cc1cc[nH]n1)C(=O)c1cn(Cc2c(F)cccc2F)nn1`, 7.29%.
For `Cc1ccc(O)c(C(=O)N2C[C@@H](C(=O)O)[C@H](c3ccccc3)C2)c1` the value was 0.00559%.
For `CN(C)CCN(CC1CCCO1)S(=O)(=O)NCc1ccccc1` (stereo unspecified) the value was 0.666%; for `COc1ccc(-n2c(CO)nc3ccccc32)cc1CO`, 1.78%; for `COc1ccc(CN(Cc2cnn(C)c2)CC(C)C)cn1`, -18.4%.
For `Cc1ccc(C(C(=O)N2CC(c3ccccn3)C2)N(C)C)cc1` (stereo unspecified), the cytotoxicity at 10 µM is -9.82%.
To `CCNc1ncc(C(=O)NCCCc2ccncc2)cn1` belongs 0.562%.
For `Cc1ccc(Oc2ncccc2CNC(=O)NC2CCCCC2)cn1` the value was -3.01%; for `CC(C)C(=O)N1CCN(C(=O)c2cc(C(C)C)no2)[C@H]2CS(=O)(=O)C[C@H]21`, -9.43%; for `CN1CCC(C2CCN(Cc3cccc(-n4cccn4)c3)CC2)C1` (stereo unspecified), -6.15%.
To `CCC(=O)N1CCN(Cc2cc(-c3ccncc3)nn2C)CC1` belongs 4.24%.
As for `COc1cc(CNCc2ccnc(N3CCOCC3)c2)cc(OC)c1`, the cytotoxicity at 10 µM was 6.1%.
In the case of `CC(Cn1ccnc1)NC(=O)C1(c2cccc(Cl)c2)CC1` (stereo unspecified), the cytotoxicity at 10 µM is -19.3%.
To `CC(C)c1nc(CN2CCCC2c2cnn(C)c2)cs1` (stereo unspecified) belongs 0.0791%; to `Cc1ccc(-c2nnc(CN3CCOC(Cn4cncn4)C3)o2)cc1` (stereo unspecified), -10.2%; to `CCc1nc(CN(C(C)=O)C2CCN(CCc3ccccc3)C2)no1` (stereo unspecified), -2.18%.
For `CN(CCC(=O)N1CCc2sccc2C1)Cc1cnn(C)c1` the value was -18.6%; for `CN(CCC(=O)N1CCc2sccc2C1)Cc1cc(Br)cs1`, -14.8%.
For `Cc1noc(C)c1CC(=O)N1CCc2sccc2C1` the value was -18.4%; for `COc1ccc(C)cc1C(C)NC(=O)CCn1cncn1` (stereo unspecified), -7.82%; for `O=C(NCCN1C(=O)c2ccccc2C1=O)c1scnc1Cl`, -12.3%.
As for `Cc1ccc(C(=O)N2CCN(Cc3cccs3)CC2)n1C`, the cytotoxicity at 10 µM was -5.37%.
For `Cc1cc(C)n(CC2CCCN2C(=O)c2ccc3nnc(C)n3c2)n1` (stereo unspecified) the value was -3.6%.
For `COc1ccc(N2CCN(C(=O)NC(C)c3nncn3C)CC2)cc1` (stereo unspecified) the value was -7.12%.
To `Cc1cc(NC(=O)CN2CCCC2c2noc(C3CC3)n2)n(C)n1` (stereo unspecified) belongs -1.16%; to `COc1cc(C(=O)N2CCCC(n3ccnc3)C2)cc2c1OCCO2` (stereo unspecified), -5.28%.
Regarding `CC(=O)Nc1nc(C(=O)NCc2ccc(N3CCOCC3)nc2)cs1`, the cytotoxicity at 10 µM was -14%.
For `COc1c(CNCc2ccnc(N3CCOCC3)c2)c(C)nn1C` the value was -1.82%.
For `O=C(CN1CCCC1c1cccs1)N1CCc2sccc2C1` (stereo unspecified) the value was -17%; for `COc1ccc(CNC(=O)Nc2cccnc2N2CCCC2)cc1`, -21.5%.
To `COc1cc(C)nc(N2CCN(C(=O)c3cc(C)no3)CC2)n1` belongs -30.4%.
Regarding `O=C(c1ccc(OCC2CC2)nc1)N1CCCC(n2ccnc2)C1` (stereo unspecified), the cytotoxicity at 10 µM was -9.16%.
To `CCCNC(=O)CCC(=O)Nc1ccc(-n2cncn2)c(F)c1` belongs 1.94%; to `Cc1cnn(CCNCc2nc(COc3ccc(F)cc3)no2)c1`, -5.61%.
For `Cc1nc(C2CCCN2CC(=O)N2CCCc3ccccc32)no1` (stereo unspecified) the value was -8.7%; for `O=C(NCc1ccccn1)N(Cc1ccc(F)cc1F)C1CC1`, -17.5%; for `N#Cc1ccccc1N1CCCN(C(=O)CCn2cccn2)CC1`, -13.1%.
For `Cc1noc(C2CCN(Cc3cc(=O)n(C)c(=O)n3C)CC2)n1` the value was -2.57%.
As to `Cc1ccsc1CNc1cc(N2CCCC2CO)ncn1` (stereo unspecified), the cytotoxicity at 10 µM was -2.45%.
For `Cc1nc(CN2CCCC(N(C)Cc3nnsc3Cl)C2)no1` (stereo unspecified) the value was -4.36%; for `Cc1ccc(CN(Cc2c[nH]cn2)C2CC(C)(C)NC(C)(C)C2)o1`, -0.105%.
To `O=C([C@H]1C[C@H]2OCC[C@H]2N(Cc2ccoc2)C1)N1CCCO1` belongs -69.8%; to `NCC(=O)N1CCC(c2ccnc(Nc3cc(C(F)(F)F)ccn3)n2)C1` (stereo unspecified), 9.83%; to `Cc1nc(CN2C(=O)CCC23CCN(Cc2ccccn2)CC3)cs1`, -2.71%.
In the case of `CN1CCN(CC2CN(CC3CC3)Cc3nccn3C2)CC1` (stereo unspecified), the cytotoxicity at 10 µM was -76.1%.
To `CC(=O)N1CCO[C@H]2[C@H](OCCCn3cccn3)CC[C@@H]21` belongs 7.16%.
For `COc1cccc(-c2n[nH]cc2CNC2CCC(O)CC2)c1` (stereo unspecified) the value was -0.874%.
Take `CCS(=O)(=O)N1CCC2(CN(c3cccc(F)c3)C(=O)CN2C)C1` (stereo unspecified): the cytotoxicity at 10 µM is -74.4%.
